The values that follow come from ChEMBL document CHEMBL1121813, “Dihydrochalcone sweeteners. A study of the atypical temporal phenomena” (1981).

Common to all, as to format: functional
For assay [1], the species on record is Homo sapiens. The experiment in a line: Number of taste judgments per compound.
The species entered for assay [2] is Homo sapiens. The experiment in a line: Experimentally determined perceived intensity of compound at a concentration of 495 ppm (mean value). Summed up:
(§1)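 Trained human sensory panel of judges tasted aqueous solutions of the compound. Samples had to be ≥95 weight % pure (HPLC, proton titration, Karl Fischer), non-mutagenic in five Salmonella typhimurium strains with and without microsomal activation, and non-toxic in a single-oral-dose mouse test. Perceived intensity (Ip) was read from time–intensity curves at 4- or 6-s intervals and averaged. Outliers at the 95% level were rejected by t-value. Values reported as mean (2Sm).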

The species named for assay [3] is Homo sapiens. The experiment in a line: Percentage of judgments reporting an aftertaste at a concentration of 495 ppm and character thereof.
For assay [4], the species on record is Homo sapiens. The assay can be described thus: Intensity calculated on a weight basis relative to an 85500 ppm sucrose solution at a concentration of 250 ppm (mean value). In outline: (§2)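 Trained human panel tasted aqueous solutions of purity-checked (≥95 weight percent) compounds cleared for mutagenicity and mouse oral toxicity. Weight-basis intensity I_w = perceived intensity × (85500 ppm sucrose / compound concentration in ppm). The mean is reported with 2S_m limits; data deviating excessively at 95% confidence were rejected by the t-value method.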

The species named for assay [5] is Homo sapiens. The assay can be described thus: Sweet character at a concentration of 250 ppm (mean value). Summed up: (§3)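 Trained human sensory panel (Swartz method) tasted dilute aqueous solutions of the compounds, which had to be ≥95 weight percent pure and free of mutagenicity and toxicity. Taste character is reported as the mean value with 2S_m limits. Data deviating excessively at the 95% confidence level were rejected by the t-value method.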

For assay [6], the species on record is Homo sapiens. The experiment in a line: Salty character at a concentration of 250 ppm (mean value). Summed up: as §3
For assay [7], the species on record is Homo sapiens. The assay can be described thus: Intensity calculated on a molar basis relative to a 0.25 M sucrose solution at a concentration of 250 ppm (mean value). Summed up: (§4)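 Trained human judges tasted aqueous solutions of the test compound; compounds were first required to be ≥95 weight percent pure and free of mutagenicity (five Salmonella typhimurium strains, ± microsomal activation) and of single oral dose mouse toxicity. Molar intensity I_m = perceived intensity × (0.25 M sucrose / compound molar concentration). The mean is reported with 2S_m limits; outliers were rejected at 95% confidence by t-value.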

For assay [8], the species on record is Homo sapiens. The experiment in a line: Other taste character at a concentration of 250 ppm (mean value). In outline: as §3
Assay [9] is filed under the species Homo sapiens. The assay can be described thus: Sour character at a concentration of 250 ppm (mean value). Summed up: as §3
The species entered for assay [10] is Homo sapiens. The assay can be described thus: Bitter character at a concentration of 250 ppm (mean value). In outline: (§5)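 Trained human panel tasted aqueous solutions. Each judge reported whether there was an aftertaste and its character (sweet, bitter or bitter-sweet). The value is the percentage of judgments reporting a bitter aftertaste.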
For assay [11], the species on record is Homo sapiens. The experiment in a line: Percentage of judgments reporting an aftertaste at a concentration of 250 ppm and character thereof. Summed up:
(§6)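 Trained judges tasted aqueous solutions of the compounds, which had to be ≥95 weight percent pure and to have passed mutagenicity and single oral dose toxicity screening. The value is the percentage of panel judgments reporting an aftertaste. Where given, its character is recorded as sweet, bitter or bitter-sweet.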

The species entered for assay [12] is Homo sapiens. The experiment in a line: Experimentally determined perceived intensity of compound at a concentration of 250 ppm (mean value). In outline:
as §1

The species named for assay [13] is Homo sapiens. The experiment in a line: Sweet / Bitter character at a concentration of 250 ppm (mean value); 94/6.
For assay [14], the species on record is Homo sapiens. The assay can be described thus: Percentage of judgments reporting an aftertaste at a concentration of 501 ppm and character thereof.
For assay [15], the species on record is Homo sapiens. The assay can be described thus: Experimentally determined perceived intensity of compound at a concentration of 501 ppm (mean value). In outline:
as §1

Assay [16] is filed under the species Homo sapiens. The assay can be described thus: Intensity calculated on a molar basis relative to a 0.25 M sucrose solution at a concentration of 501 ppm (mean value). Summed up: as §4
Assay [17] is filed under the species Homo sapiens. The experiment in a line: Other taste character at a concentration of 501 ppm (mean value). Summed up:
as §3

For assay [18], the species on record is Homo sapiens. The experiment in a line: Salty character at a concentration of 501 ppm (mean value).
For assay [19], the species on record is Homo sapiens. The assay can be described thus: Bitter character at a concentration of 501 ppm (mean value). In outline: as §5
The species entered for assay [20] is Homo sapiens. The experiment in a line: Sweet character at a concentration of 501 ppm (mean value).
The species named for assay [21] is Homo sapiens. The assay can be described thus: Intensity calculated on a weight basis relative to an 85500 ppm sucrose solution at a concentration of 501 ppm (mean value). Summed up:
as §2

Assay [22] is filed under the species Homo sapiens. The experiment in a line: Sour character at a concentration of 501 ppm (mean value).
The species entered for assay [23] is Homo sapiens. The experiment in a line: Sweet / Bitter character at a concentration of 501 ppm (mean value); 0/100.
Assay [24] is filed under the species Homo sapiens. The assay can be described thus: Intensity calculated on a molar basis relative to a 0.25 M sucrose solution at a concentration of 252 ppm (mean value). Summed up:
as §4

For assay [25], the species on record is Homo sapiens. The experiment in a line: Other taste character at a concentration of 252 ppm (mean value). In outline:
as §3

The species named for assay [26] is Homo sapiens. The experiment in a line: Bitter character at a concentration of 252 ppm (mean value). Summed up:
as §5

The species entered for assay [27] is Homo sapiens. The experiment in a line: Salty character at a concentration of 252 ppm (mean value). Summed up:
as §3

For assay [28], the species on record is Homo sapiens. The experiment in a line: Intensity calculated on a weight basis relative to an 85500 ppm sucrose solution at a concentration of 252 ppm (mean value). In outline:
as §2

The species named for assay [29] is Homo sapiens. The assay can be described thus: Sweet / Bitter character at a concentration of 252 ppm (mean value).
Assay [30] is filed under the species Homo sapiens. The assay can be described thus: Sour character at a concentration of 252 ppm (mean value). Summed up: as §3
The species named for assay [31] is Homo sapiens. The assay can be described thus: Sweet character at a concentration of 252 ppm (mean value). In outline: as §3
The species entered for assay [32] is Homo sapiens. The experiment in a line: Percentage of judgments reporting an aftertaste at a concentration of 252 ppm and character thereof; Bitter. In outline: as §6
The species named for assay [33] is Homo sapiens. The assay can be described thus: Experimentally determined perceived intensity of compound at a concentration of 252 ppm (mean value). In outline:
as §1

The species entered for assay [34] is Homo sapiens. The experiment in a line: Experimentally determined perceived intensity of compound at a concentration of 4100 ppm (mean value). Summed up: as §1
The species entered for assay [35] is Homo sapiens. The experiment in a line: Percentage of judgments reporting an aftertaste at a concentration of 2000 ppm and character thereof. Summed up: as §6
Assay [36] is filed under the species Homo sapiens. The experiment in a line: Intensity calculated on a weight basis relative to an 85500 ppm sucrose solution at a concentration of 2000 ppm (mean value). In outline: as §2
The species named for assay [37] is Homo sapiens. The assay can be described thus: Bitter character at a concentration of 2000 ppm (mean value). In outline:
as §5

Assay [38] is filed under the species Homo sapiens. The assay can be described thus: Other taste character at a concentration of 2000 ppm (mean value). In outline: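 Trained human panel tasted aqueous solutions of each compound. Aftertaste is scored as the percentage of judgments reporting one, with its character coded sweet (s), bitter (b) or bitter-sweet (bs).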
The species named for assay [39] is Homo sapiens. The experiment in a line: Intensity calculated on a molar basis relative to a 0.25 M sucrose solution at a concentration of 2000 ppm (mean value). In outline:
as §4

The species entered for assay [40] is Homo sapiens. The experiment in a line: Sweet / Bitter character at a concentration of 2000 ppm (mean value); 0/100.
The species named for assay [41] is Homo sapiens. The assay can be described thus: Experimentally determined perceived intensity of compound at a concentration of 2000 ppm (mean value). In outline:
as §1

The species named for assay [42] is Homo sapiens. The assay can be described thus: Salty character at a concentration of 2000 ppm (mean value). In outline: as §3
Assay [43] is filed under the species Homo sapiens. The experiment in a line: Sour character at a concentration of 2000 ppm (mean value). Summed up:
as §3

Assay [44] is filed under the species Homo sapiens. The assay can be described thus: Sweet character at a concentration of 2000 ppm (mean value). Summed up: as §3

Regarding `COc1ccc(CCC(=O)c2c(O)cc(OC(C(=O)[O-])C(=O)[O-])cc2O)cc1O.[Na+].[Na+]`, the Judgments in the assay filed under Homo sapiens [1] was 1; in the assay listed under Homo sapiens [3] it was 0. Also, the IP in the assay filed under Homo sapiens [2] is 0.
Regarding `COc1ccc(CCC(=O)c2c(O)cc(OCCNS(=O)(=O)[O-])cc2O)cc1O.[K+]`, the Judgments in the assay filed under Homo sapiens [1] stood at 12; in the assay listed under Homo sapiens [11], 100. Also, in the assay filed under Homo sapiens [4], the IW is on record as 350. Further, the Taste character in the assay filed under Homo sapiens [5] turned out to be 89; in the assay listed under Homo sapiens [6], 0; in the assay filed under Homo sapiens [8], 5; in the assay listed under Homo sapiens [9] it was 0; in the assay listed under Homo sapiens [10], 6; in the assay listed under Homo sapiens [13], 94. In the assay listed under Homo sapiens [7], the IM is recorded as 480. Besides, the IP in the assay filed under Homo sapiens [12] is listed as 1.03.
Turning to `O=C([O-])COc1cc(O)c(C(=O)CCc2ccccc2)c(O)c1.[Na+]`, the values for the Judgments in the assay listed under Homo sapiens [1] and in the assay listed under Homo sapiens [14] were 12 and 100, respectively. For the same molecule, the IP in the assay filed under Homo sapiens [15] came to 0.91. Besides, the IM in the assay listed under Homo sapiens [16] is 150. The Taste character was determined as 21 in the assay listed under Homo sapiens [17]; 0 in the assay filed under Homo sapiens [18]; 79 in the assay listed under Homo sapiens [19]; 0 in the assay filed under Homo sapiens [20]; 0 in the assay listed under Homo sapiens [22]; 0 in the assay listed under Homo sapiens [23]. Moreover, in the assay listed under Homo sapiens [21], the IW was 160.
On to `O=C(O)CCc1cccc(O)c1`, for which the Judgments stood at 8 in the assay listed under Homo sapiens [1] and 38 in the assay listed under Homo sapiens [32]. The IM in the assay listed under Homo sapiens [24] is on record as 80. Moreover, the Taste character in the assay listed under Homo sapiens [25] worked out at 0; in the assay listed under Homo sapiens [26] it was 4; in the assay listed under Homo sapiens [27] it was 0; in the assay listed under Homo sapiens [29], 0; in the assay filed under Homo sapiens [30] it was 96; in the assay listed under Homo sapiens [31], 0. For the same molecule, the IW in the assay filed under Homo sapiens [28] is reported as 160. Also, the IP in the assay filed under Homo sapiens [33] is 0.46.
With `COc1ccc(-c2cc(=O)c3c(O)cc(OCCCS(=O)(=O)[O-])cc3o2)cc1O.[K+]`, the Judgments in the assay listed under Homo sapiens [1] is recorded as 1. In addition, the IP in the assay listed under Homo sapiens [34] is 0.
As to `CC(=O)c1c(O)cc(OCC(=O)[O-])cc1O.[Na+]`, the Judgments is listed as 1 in the assay filed under Homo sapiens [1] and 0 in the assay filed under Homo sapiens [35]. In addition, the IW in the assay filed under Homo sapiens [36] is given as 10. The Taste character in the assay listed under Homo sapiens [37] came out at 100; in the assay listed under Homo sapiens [38] it was 0; in the assay filed under Homo sapiens [40] it was 0; in the assay listed under Homo sapiens [42], 0; in the assay filed under Homo sapiens [43] it was 0; in the assay listed under Homo sapiens [44] it was 0. In addition, the IM in the assay listed under Homo sapiens [39] is on record as 0. Besides, the IP in the assay filed under Homo sapiens [41] is 0.25.
